Measurements taken from ChEMBL document CHEMBL4699489, “Optimized Opioid-Neurotensin Multitarget Peptides: From Design to Structure-Activity Relationship Studies” (J Med Chem, 2020).
Numbered stars: 1 amine (or outer) side, 2 acyl side, 3 side chain; on linkers, the order of the positions; unused ones are H or OH. Square brackets hold non-standard residues; d marks the D form. Peptide text beside a SMILES is read from it. X1 = O=C1[C@@H](N[*:1])Cc2ccccc2CN1CCC(=O)[*:2]; Dmt = Cc1cc(O)cc(C)c1C[C@H](N)C(=O)O; mTyr = N[C@@H](Cc1cccc(O)c1)C(=O)O; Tle = CC(C)(C)[C@H](N)C(=O)O; β3hK = NCCCC[C@H](N)CC(=O)O

What was measured:
[1] = target: T1, Mu-type opioid receptor (Homo sapiens, UniProt P35372); test: Displacement of [3H]-DAMGO from recombinant human mu opioid receptor expressed in CHO cell membrane incubated for 60 mins by liquid scintillation counting method; assay type: cell membranes
How it was run: (§1)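 Membranes from CHO-hMOR, -hDOR or -hKOR cells, homogenized and washed in 50 mM Tris-HCl pH 7.4. Membranes (15–20 μg) incubated with [3H]DAMGO (MOR), [3H]diprenorphine (DOR) or [3H]U69,593 (KOR) plus graded peptide, 60 min at 25 °C. Nonspecific binding with 1–10 μM of the unlabelled ligand. GF/C filtration, scintillation counting. Ki by Cheng–Prusoff. Duplicate, three independent experiments.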

[2] = target: T2, Delta-type opioid receptor (Homo sapiens, UniProt P41143); test: Displacement of [3H]-Diprenorphine from recombinant human delta opioid receptor expressed in CHO cell membrane incubated for 60 mins by liquid scintillation counting method; assay type: cell membranes; how it was run: as §1
[3] = target: T3, Kappa-type opioid receptor (Homo sapiens, UniProt P41145); test: Displacement of [3H]-U69593 from recombinant human kappa opioid receptor expressed in CHO cell membrane incubated for 60 mins by liquid scintillation counting method; assay type: cell membranes; how it was run: as §1
[4] = target: T4, Neurotensin receptor type 1 (Homo sapiens, UniProt P30989); test: Displacement of [125I]-neurotensin from human recombinant NTS1 stably expressed in CHO-K1 cell membranes incubated for 60 mins by gamma counter method
[5] = target: Neurotensin receptor type 2 (Homo sapiens, UniProt O95665); test: Displacement of [125I]-neurotensin from human recombinant NTS2 stably expressed in human 1321N1 cell membranes incubated for 60 mins by gamma counter method
[6] = target: T1, Mu-type opioid receptor; test: Potency index, ratio of PK20 Ki to test compound Ki for displacement of [3H]-DAMGO from recombinant human mu opioid receptor expressed in CHO cell membranes
[7] = target: T1, Mu-type opioid receptor; test: Agonist activity at human MOR stably expressed in CHO cell membranes assessed as stimulation of [35S]-GTPgammaS binding incubated for 1 hr by liquid scintillation counting assay; assay type: functional
How it was run: (§2)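 Membranes from CHO cells stably expressing hMOR, hDOR or hKOR, prepared in 20 mM HEPES, 10 mM MgCl2, 100 mM NaCl, pH 7.4. Membranes (5–10 μg) incubated with 0.05 nM [35S]GTPγS, 10 μM GDP and graded peptide concentrations, 60 min at 25 °C. Nonspecific binding with 10 μM GTPγS, basal without ligand. GF/B filtration, scintillation counting. EC50 and Emax by nonlinear regression; Emax relative to DAMGO, DPDPE or U69,593. Duplicate, three independent experiments.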

[8] = target: T1, Mu-type opioid receptor; test: Agonist activity at human MOR expressed in CHO cell membranes assessed as stimulation of [35S]-GTPgammaS binding incubated for 1 hr by liquid scintillation counting assay relative to DAMGO; assay type: functional; conditions: filed as agonist, time 60.0 min; how it was run: as §2
[9] = target: T1, Mu-type opioid receptor; test: Agonist activity at human MOR expressed in human U2OS cells assessed as increase in beta arrestin2 recruitment incubated for 90 mins by pathhunter beta-arrestin assay; assay type: cell-based
How it was run: (§3)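 U2OS cells stably coexpressing hMOR and enzyme acceptor-tagged β-arrestin-2, seeded at 5000 cells/well and kept 24 h at 37 °C. Graded peptide concentrations in PBS added for 90 min at 37 °C, then detection mix for 60 min at room temperature. Chemiluminescence read-out. EC50 and Emax (relative to DAMGO) by nonlinear regression. Duplicate, three independent experiments.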

[10] = target: T1, Mu-type opioid receptor; test: Agonist activity at human MOR expressed in human U2OS cells assessed as increase in beta arrestin2 recruitment incubated for 90 mins by pathhunter beta-arrestin assay relative to DAMGO; assay type: cell-based; conditions: filed as partial agonist; how it was run: as §3
[11] = target: T2, Delta-type opioid receptor; test: Agonist activity at human DOR stably expressed in CHO cell membranes assessed as stimulation of [35S]-GTPgammaS binding incubated for 1 hr by liquid scintillation counting assay; assay type: functional; how it was run: as §2
[12] = target: T2, Delta-type opioid receptor; test: Agonist activity at human DOR stably expressed in CHO cell membranes assessed as stimulation of [35S]-GTPgammaS binding incubated for 1 hr by liquid scintillation counting assay relative to DPDPE; assay type: functional; conditions: filed as agonist, time 60.0 min; how it was run: as §2
[13] = target: T3, Kappa-type opioid receptor; test: Agonist activity at human KOR stably expressed in CHO cell membranes assessed as stimulation of [35S]-GTPgammaS binding incubated for 1 hr by liquid scintillation counting assay; assay type: functional; how it was run: as §2
[14] = target: T3, Kappa-type opioid receptor; test: Agonist activity at human KOR stably expressed in CHO cell membranes assessed as stimulation of [35S]-GTPgammaS binding incubated for 1 hr by liquid scintillation counting assay relative to U69593; assay type: functional; conditions: time 60.0 min; how it was run: as §2
[15] = target: T4, Neurotensin receptor type 1; test: Agonist activity at human NTS1 expressed in HEK293 cells co-expressing Galphaq/RlucII/GFP10-Ggamma1/Gbeta1 assessed as increase in Galphaq activation incubated for 10 mins in presence of coelenterazine 400A by BRET assay; assay type: cell-based
[16] = target: T4, Neurotensin receptor type 1; test: Agonist activity at human NTS1 expressed in HEK293 cells co-expressing Galphaq/RlucII/GFP10-Ggamma1/Gbeta1 assessed as increase in Gq activation incubated for 10 mins in presence of coelenterazine 400A by BRET assay relative to NT (8-13); assay type: cell-based

T3 sequence (P41145 whole entry): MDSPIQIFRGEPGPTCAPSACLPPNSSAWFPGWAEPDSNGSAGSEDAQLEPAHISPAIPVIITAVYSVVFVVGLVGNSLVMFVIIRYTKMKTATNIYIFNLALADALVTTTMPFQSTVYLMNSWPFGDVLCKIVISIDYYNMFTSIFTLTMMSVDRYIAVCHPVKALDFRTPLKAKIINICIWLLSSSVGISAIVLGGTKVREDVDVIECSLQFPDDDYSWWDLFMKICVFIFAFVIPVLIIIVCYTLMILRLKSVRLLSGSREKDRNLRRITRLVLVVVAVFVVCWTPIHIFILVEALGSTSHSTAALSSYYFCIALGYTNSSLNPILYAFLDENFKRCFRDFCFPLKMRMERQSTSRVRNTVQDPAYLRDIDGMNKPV
T1 sequence (P35372 whole entry): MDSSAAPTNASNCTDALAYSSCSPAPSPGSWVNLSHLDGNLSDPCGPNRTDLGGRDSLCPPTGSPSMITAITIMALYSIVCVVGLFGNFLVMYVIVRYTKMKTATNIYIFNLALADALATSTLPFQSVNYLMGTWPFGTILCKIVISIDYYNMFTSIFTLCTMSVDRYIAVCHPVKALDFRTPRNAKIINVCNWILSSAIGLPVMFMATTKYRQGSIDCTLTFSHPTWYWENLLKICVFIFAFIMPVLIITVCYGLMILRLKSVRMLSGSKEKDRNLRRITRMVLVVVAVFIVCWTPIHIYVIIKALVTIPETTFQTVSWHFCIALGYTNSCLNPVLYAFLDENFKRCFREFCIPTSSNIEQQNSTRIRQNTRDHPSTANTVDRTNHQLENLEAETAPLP
T4 sequence (P30989 whole entry): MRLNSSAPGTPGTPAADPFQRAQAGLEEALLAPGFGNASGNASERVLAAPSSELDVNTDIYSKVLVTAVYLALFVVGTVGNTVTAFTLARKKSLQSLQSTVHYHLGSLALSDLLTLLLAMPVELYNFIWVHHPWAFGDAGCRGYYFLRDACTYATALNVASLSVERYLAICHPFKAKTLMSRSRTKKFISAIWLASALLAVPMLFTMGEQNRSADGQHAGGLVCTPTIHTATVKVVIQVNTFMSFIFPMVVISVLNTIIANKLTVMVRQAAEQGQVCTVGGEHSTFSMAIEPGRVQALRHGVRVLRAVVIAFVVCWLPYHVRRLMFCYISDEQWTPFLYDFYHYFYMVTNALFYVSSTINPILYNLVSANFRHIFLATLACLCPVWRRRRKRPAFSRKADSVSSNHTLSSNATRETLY
Sequence of Neurotensin receptor type 2 (O95665 whole entry): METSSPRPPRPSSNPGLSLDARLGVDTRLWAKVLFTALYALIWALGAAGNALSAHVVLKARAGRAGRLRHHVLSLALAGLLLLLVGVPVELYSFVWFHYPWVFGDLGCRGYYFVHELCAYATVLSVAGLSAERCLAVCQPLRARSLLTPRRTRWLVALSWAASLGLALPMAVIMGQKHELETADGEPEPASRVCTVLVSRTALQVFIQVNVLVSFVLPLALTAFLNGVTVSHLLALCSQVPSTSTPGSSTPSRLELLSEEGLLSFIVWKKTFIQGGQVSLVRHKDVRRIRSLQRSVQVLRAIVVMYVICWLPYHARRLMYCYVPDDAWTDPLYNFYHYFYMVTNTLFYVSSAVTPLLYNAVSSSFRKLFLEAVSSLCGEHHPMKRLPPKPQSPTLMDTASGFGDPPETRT
T2 sequence (P41143 whole entry): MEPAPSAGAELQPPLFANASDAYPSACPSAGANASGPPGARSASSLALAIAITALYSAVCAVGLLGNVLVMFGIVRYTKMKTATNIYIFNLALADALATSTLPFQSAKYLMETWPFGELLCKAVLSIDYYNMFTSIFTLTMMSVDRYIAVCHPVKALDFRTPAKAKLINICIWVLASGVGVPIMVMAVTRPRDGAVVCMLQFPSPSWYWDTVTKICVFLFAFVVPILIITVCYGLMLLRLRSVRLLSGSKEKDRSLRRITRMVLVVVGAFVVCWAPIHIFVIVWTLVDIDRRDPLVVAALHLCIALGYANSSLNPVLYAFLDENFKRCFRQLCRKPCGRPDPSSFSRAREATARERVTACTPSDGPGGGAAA

Row | SMILES | Ki [1] [nM] | Ki [2] [nM] | Ki [3] [nM] | Ki [4] [nM] | Ki [5] [nM] | Ratio Ki [6] | EC50 [7] [nM] | Emax [8] [%] | EC50 [9] [nM] | Emax [10] [%] | EC50 [11] [nM] | Emax [12] [%] | EC50 [13] [nM] | Emax [14] [%] | EC50 [15] [nM] | Emax [16] [%]
1 | Cc1cc(O)cc(C)c1C[C@H](NC(=O)[C@@H]1CCCN1C(=O)[C@H](CCCNC(=N)N)NC(=O)[C@H](CCCNC(=N)N)NC(=O)CCN1Cc2ccccc2C[C@H](NC(=O)[C@@H](CCCNC(=N)N)NC(=O)[C@@H](N)Cc2c(C)cc(O)cc2C)C1=O)C(=O)N[C@H](C(=O)N[C@@H](CC(C)C)C(=O)O)C(C)(C)C (H-[Dmt][dR][X1]RRP[Dmt][Tle]L-OH) | 1.11 | 159 | 102 | 0.78 | 0.03 | 2 | 9.12 | 96 | 1140 | 79 | 313 | 91 | 415 | 37 | 1.3 | 101
2 | Cc1cc(O)cc(C)c1C[C@H](NC(=O)[C@@H]1CCCN1C(=O)[C@H](CCCNC(=N)N)NC(=O)C[C@@H](N)CCCNC(=N)N)C(=O)N[C@H](C(=O)N[C@@H](CC(C)C)C(=O)O)C(C)(C)C |  |  |  | 2.3 | 0.11 |  |  |  |  |  |  |  |  |  |  | 
3 | Cc1cc(O)cc(C)c1C[C@H](N)C(=O)N[C@H](CCCNC(=N)N)C(=O)N[C@H]1Cc2ccccc2CN(CCC(=O)N[C@@H](CCCNC(=N)N)C(=O)N[C@@H](CCCNC(=N)N)C(=O)N2CCC[C@H]2C(=O)N[C@@H](Cc2cccc(O)c2)C(=O)N[C@H](C(=O)N[C@@H](CC(C)C)C(=O)O)C(C)(C)C)C1=O (H-[Dmt][dR][X1]RRP[mTyr][Tle]L-OH) | 1.73 | 60.9 | 19.9 | 12.4 | 0.33 | 2 | 6.49 | 95 | 359 | 81 | 177 | 110 | 424 | 28 | 6.7 | 95
4 | Cc1cc(O)cc(C)c1C[C@H](NC(=O)[C@@H]1CCCN1C(=O)[C@H](CCCCN)NC(=O)C[C@H](CCCCN)NC(=O)CCN1Cc2ccccc2C[C@H](NC(=O)[C@@H](CCCNC(=N)N)NC(=O)[C@@H](N)Cc2c(C)cc(O)cc2C)C1=O)C(=O)N[C@H](C(=O)N[C@@H](CC(C)C)C(=O)O)C(C)(C)C (H-[Dmt][dR][X1][β3hK]KP[Dmt][Tle]L-OH) | 7.12 | 48.6 | 208 | 15 | 0.32 | 2 | 65.4 | 97 | 3040 | 69 | 248 | 97 | 239 | 36 | 1.8 | 112
5 | Cc1cc(O)cc(C)c1C[C@H](N)C(=O)N[C@H](CCCNC(=N)N)C(=O)N[C@H]1Cc2ccccc2CN(CCC(=O)N[C@@H](CCCCN)C(=O)N[C@@H](CCCCN)C(=O)N2CCC[C@H]2C(=O)N[C@@H](Cc2cccc(O)c2)C(=O)N[C@H](C(=O)N[C@@H](CC(C)C)C(=O)O)C(C)(C)C)C1=O (H-[Dmt][dR][X1]KKP[mTyr][Tle]L-OH) | 3.99 | 200 | 70.9 | 59 | 0.5 | 2 | 27.4 | 87 | 1270 | 66 | 452 | 90 | 401 | 30 | 15 | 90
6 | CC(C)C[C@H](NC(=O)[C@@H](NC(=O)[C@H](Cc1cccc(O)c1)NC(=O)[C@@H]1CCCN1C(=O)[C@H](CCCNC(=N)N)NC(=O)[C@@H](N)CCCNC(=N)N)C(C)(C)C)C(=O)O |  |  |  | 93 | 24 |  |  |  |  |  |  |  |  |  |  | 
